# Source: PubChem BioAssay
# D1 mod: allosteric modulators of human D1 dopamine receptor. P21728. HEK293 D1, CRE-luciferase, dopamine EC30 potentiation; actives deviate in either direction. B-score at 10 µM. 5.9% of 58,000 active;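 active = luminescence count or its row- and column-corrected plate score outside the 99.7% band of the plate's sample wells, on either side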
# Target sequence (P21728 whole entry, looked up): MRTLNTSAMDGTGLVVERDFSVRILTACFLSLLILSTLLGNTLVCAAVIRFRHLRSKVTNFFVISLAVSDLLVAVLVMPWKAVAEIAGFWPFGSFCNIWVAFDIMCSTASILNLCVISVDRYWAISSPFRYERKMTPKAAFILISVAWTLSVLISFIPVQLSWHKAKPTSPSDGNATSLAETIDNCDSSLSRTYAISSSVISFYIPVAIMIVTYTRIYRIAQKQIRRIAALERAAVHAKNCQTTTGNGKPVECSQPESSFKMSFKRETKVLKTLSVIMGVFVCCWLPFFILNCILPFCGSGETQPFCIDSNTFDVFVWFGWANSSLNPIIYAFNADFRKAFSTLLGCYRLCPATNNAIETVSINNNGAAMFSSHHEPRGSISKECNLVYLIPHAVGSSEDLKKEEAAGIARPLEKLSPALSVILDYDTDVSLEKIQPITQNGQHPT
# DAT uptake mod: human DAT dopamine uptake with cocaine, either direction | B-score at 10 µM | LLC-PK1 hDAT cells, [14C]-dopamine uptake with cocaine IC80; actives deviate in either direction | 1.3% of 110,000 active | AID 449768;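 active = Z score or B-score, a plate-position-corrected score, falls beyond the plate's 99.7% confidence bounds, in either direction; inactive = both scores lie inside the 99.7% bounds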;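 also: scored against the spread of the other compound wells on the same plate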
# tolC growth inh: E. coli tolC mutant growth inhibition; 2.2% of 65,000 active; growth inhibition, % at 10 µM (by protocol); E. coli BW25113 tolC mutant growth, OD615;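 active = growth inhibition at or above a cutoff equal to the mean over every tested compound plus 3 SD, cut at about 60% in these data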;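 also: growth measured after 20 h incubation at 37 °C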
#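 Test system: tolC-deleted E. coli BW25113; medium: LB with kanamycin 50 µg/mL; compound: single-point testing at 10 µM; incubation: 20 h compound exposure of bacteria at 37 °C; signal: OD at 615 nm; evaluation: growth inhibition in percent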
# PostGolgi yeast: growth inhibition of a yeast mutant, post-Golgi transport screen | post-Golgi transport phenotypic cell assay | inhibition, % at 10 µM | 0.9% of 98,000 active | AID 739;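 also: yeast cells grown in 1536-well plates; yeast grown about 18 h at 30C before absorbance read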
# E coli WT exp: growth inhibitors of E. coli BW25113 wild type | OD600 absorbance | growth inhibition, % at 100 µM | 0.15% of 98,000 active;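 active = growth inhibition above about 50% at one test dose, limit read from the data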;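 also: growth measured after 20 h incubation at 37 °C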
# PostGolgi ctrl: inhibits growth of the yeast control strain; 5% of 98,000 active; efflux-deficient yeast background strain, growth absorbance A615, 16 h; inhibition, % at 10 µM
# D1 PAM confirm: D1 receptor (human) allosteric modulation, confirmed; shares compounds with D1 mod; HEK293 D1 CRE-luciferase, dopamine EC30 potentiation; hits give high values; luminescence at 10 µM; 88% of 2,200 active; AID 642;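 active = luminescence in either of two replicates above the same-plate mean plus 3 SD of the low-dose dopamine control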
# D1 no dopamine: D1 (human) signaling in absence of dopamine; shares compounds with D1 mod; HEK293 D1 CRE-luciferase, luminescence, no dopamine; hits give high values; luminescence at 10 µM; 0.8% of 1,900 active; AID 646; in the data active = luminescence above about 3900
# Isoprot counter: counter-screen for D1 modulators: isoproterenol response in HEK293 cells; AID 647; HEK293 D1 CRE-luciferase, isoproterenol EC30 counter-screen; 63% of 2,200 active; shares compounds with D1 mod; calls only at 10 µM;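 active = luminescence in either replicate above plate mean of wells with a partly effective reference agonist dose plus 3 SD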;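 also: isoproterenol raises cAMP through native beta-adrenoceptor Gs so signal bypasses D1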
# * hit, by the source's call; i = inactive; x = not tested or not shown; + = active, no number. The list is not random: actives were taken first. Their share in the collection is about 9.3%. Rule as the data show it, unless noted: active = inhibition above about 30%; inactive = the rest.
SMILES,D1 mod,DAT uptake mod,tolC growth inh,PostGolgi yeast,E coli WT exp,PostGolgi ctrl,D1 PAM confirm,D1 no dopamine,Isoprot counter
Brc1ccccc1-c1nnc2sc(-c3ccc4c(c3)OCCO4)nn12,3.8*,0.69,13,3,-4,60*,7796*,1760,+
COC(=O)Nc1c(-c2ccccc2)nc2ccc(C)cn12,3.1*,0.44,-25,3,6,8,6300,1728,i
C=CCn1c(SCC(=O)OC)nc2sc3c(c2c1=O)CCN(C)C3,x,0.0083,-2,-5,5,-7,x,x,x
COc1ccc(Cc2nn3c(-c4cc(OC)c(OC)c(OC)c4)nnc3s2)cc1,4.7*,0.74,30,19,6,35*,8960*,1520,+
O=C(Nc1ccccc1)C1=C[C@@H](C2CC2)C[C@@H](OCCCCO)O1,x,-1.5,x,x,x,x,x,x,x
CC(C#N)On1c(SC(C)C#N)nc2ccccc2c1=O (stereo not drawn),4.2*,-1.2,13,-4,2,13,11488*,x,i
COCc1cc(C)nc(NC2CCCCC2)c1C#N,3.5*,0.12,16,-3,17,11,5216,1592,i
Cc1cc(N)n(-c2nc(-c3cccnc3)nc3ccccc23)n1,4.3*,-1.3,-11,-4,-10,13,12176*,1524,i
c1ccc(-c2cnnc(SCc3cn4cccnc4n3)n2)cc1,8.5*,-1.1,12,1,3,-12,14784*,1868,+
N#Cc1nc(-c2ccccc2)oc1NCc1ccco1,x,-2.5,x,-17,6,5,x,x,x
COc1cccc(/C=C2/CN(C)CC3=C2OC(N)=C(C#N)C3c2cccc(OC)c2)c1 (stereo not drawn),x,-0.31,17,9,-14,6,x,x,x
Cc1ccc(S(=O)(=O)N2CCN(C(=O)COC(=O)c3cc(C)oc3C)CC2)cc1,4.3*,-0.46,-28,12,-3,13,6052*,1764,i
c1ccc(OCc2nnc3sc(-c4cccs4)nn23)cc1,6.4*,0.38,30,-4,-6,12,15144*,1772,+
COc1ccc(-c2nn3c(COc4ccccc4)nnc3s2)cc1OC,x,2.2,17,0,-3,24,x,x,x
COc1ccc(NC(=O)c2ccc(NS(=O)(=O)c3c(C)noc3C)cc2)cc1OC,8.8*,-0.0083,-5,2,0,-4,5712*,1524,i
Cc1ccc(CNC(=O)CSc2ncccn2)cc1,0.061,0.036,-10,4,3,-1,x,x,x
CCCCN(CC)C(=O)c1ccc(Cl)c(Cl)c1,3.8*,-0.78,20,1,8,8,7124*,1704,i
Cc1cc(C)n2nc3ccccc3c2n1,2.8*,-0.5,0,-11,3,9,10324*,1660,+
Fc1cc(Br)ccc1Nc1nc2ccccc2n2nnnc12,3.1*,-0.46,19,10,-3,23,10956*,1572,i
Fc1ccc(-c2nn3c(C4COc5ccccc5O4)nnc3s2)cc1 (stereo not drawn),3.8*,x,37,0,-7,21,14388*,1980,+
N#CC1=C(N)N(c2ccccc2)C2=C(C(=O)CCC2)C1c1cccs1 (stereo not drawn),3.2*,-0.0088,2,-8,2,7,7976*,1556,i
COc1ccc(S(=O)(=O)NCC2CCC(C(=O)N3CCC4(CC3)OCCO4)CC2)cc1 (stereo not drawn),-0.084,-0.32,-14,x,x,x,x,x,x
Clc1cccc(Nc2c3c(nc4ncnn24)CCC3)c1,4.7*,0.057,9,25,5,9,8280*,1584,i
CC(=O)c1cccc(NC2c3ncccc3C(=O)N2Cc2ccco2)c1 (stereo not drawn),20*,0.046,-7,6,0,6,19736*,x,+
O=C(NCc1ccc2c(c1)OCO2)C1CCC(CNc2c(N3CCCC3)c(=O)c2=O)CC1 (stereo not drawn),2.3*,x,-11,11,-4,-6,5332,1668,i
SMILES,D1 mod,DAT uptake mod,tolC growth inh,PostGolgi yeast,E coli WT exp,PostGolgi ctrl,D1 PAM confirm,D1 no dopamine,Isoprot counter
O=C(OCn1nnc2ccccc2c1=O)c1cccnc1Cl,x,-0.54,x,3,3,2,x,x,x
CCOC(=O)N1CCN(C(=O)CSc2nnc(Cc3ccccc3)o2)CC1,-0.95,0.026,1,2,6,0,x,x,x
CC(C)c1nnc(NC(=O)C2CCN(c3cnccn3)CC2)s1,x,2.4,x,x,x,x,x,x,x
COC(=O)C(C)Sc1nnc2n(-c3cccc(C)c3)c(=O)c3c4c(sc3n12)CCCC4 (stereo not drawn),9.3*,-0.43,29,0,-2,5,16844*,1688,+
COc1ccc(N2CCN(c3nc4ccccc4n3CC(=O)c3ccccc3)CC2)cc1,x,-0.53,21,-4,-13,24,x,x,x
CCC(C)Nc1nc2c(c(=O)[nH]c(=O)n2C)n1CCC(C)C (stereo not drawn),17*,0.32,7,8,3,0,18228*,1632,+
CCC(C)NC(=O)CSC1=Nc2ccccc2C2=NC(CC(=O)NCc3ccccc3)C(=O)N12 (stereo not drawn),0.16,-1.2,-7,-1,-16,-3,x,x,x
Cc1ccc(Nc2nc(CSc3nnc(-c4cccs4)o3)cs2)cc1,0.08,0.5,43,2,-7,9,x,x,x
CCOc1ccccc1Oc1c(C)oc2c(CN3CCN(C)CC3)c(O)ccc2c1=O,x,0.69,-17,-6,0,0,x,x,x
CCOc1ccccc1C1NC(=O)NC(C)=C1C(=O)OC1CCCCC1 (stereo not drawn),4.2*,0.49,29,15,-1,28,5388*,1456,i
Cc1ccc(-n2cnnn2)c2cccnc12,2.6*,-0.3,-5,6,4,3,8320*,1580,i
CCOC(=O)C1CCN(C(=O)CSCc2nc(-c3ccc(OCC)cc3)oc2C)CC1,5.7*,1.7,18,0,3,16,12112*,1828,+
C=CC1=C(C(=O)O)N2C(=O)C(NC(=O)Cc3ccccc3)C2SC1 (stereo not drawn),x,-0.83,x,2,33,5,x,x,x
CCOc1ccc(C(CC(=O)O)NC(=O)C23CC4CC(CC(C4)C2)C3)cc1 (stereo not drawn),x,0.7,x,1,-8,8,x,x,x
Nc1ccc(-c2n[nH]c(=O)c3ccccc23)cc1N,0.63,1.2,-6,8,7,12,x,x,x
COc1ccc(-c2nc(C(N)=O)c3[nH]c(=O)n(-c4cccc(C)c4)c3n2)c(OC)c1,7.7*,-0.79,30,0,-5,9,10376*,1548,+
CC(=O)Nc1ccc(NC(=O)CN2CCN(c3cccc(C(F)(F)F)c3)CC2)cc1,x,-0.19,x,-7,-2,6,x,x,x
CSc1nc2ccccc2n1C(=O)Oc1ccccc1,9.4*,-0.11,2,-3,-4,24,12420*,1516,+
